Experimental data taken from ChEMBL document CHEMBL2169817, “Development of novel bisphosphonate prodrugs of doxorubicin for targeting bone metastases that are cleaved pH dependently or by cathepsin B: synthesis, cleavage properties, and binding properties to hydroxyapatite as well as bone matrix” (J Med Chem, 2012).
Activity calls are given as the source filed them. No cut-off for these calls is given here.

How the values were obtained:
[1] = Binding affinity to bovine bone matrix at pH 6 at 300 uM after 4 hrs by spectrophotometric analysis; assay type: ADME, Bos taurus; conditions: cattle, pH 6, 4 h
Summary of the method: (§1)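 Cortical bovine backbone bone cut into 6×4×1 mm pieces, washed with water and absolute ethanol, dried. About 50 mg bone stirred at 37 °C with 300 μM prodrug in 4 mM Na₂HPO₄, 150 mM NaCl, pH 6.0 or 7.4. Control without bone. Centrifuged, supernatant A495 read. % bound = (conc without bone − conc with bone)/conc without bone × 100.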

Bos taurus = species on record: Bos taurus; assay: Binding affinity to bovine bone matrix at pH 7.4 at 300 uM after 4 hrs by spectrophotometric analysis; summary of the method: as §1
[2] = Toxicity in iv dosed Balb/c nude mouse administered as doxorubicin equivalents once a week for 3 weeks; assay type: organism-based; conditions: in vivo
Summary of the method: (§2)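 Female Balb/C nude mice, five weeks old, about 20 g, three per group. Prodrug dissolved at 3.4 mM in sterile 10 mM sodium phosphate/sodium chloride buffer, pH 7.4. Given i.v. once weekly for three weeks at 8, 16 or 24 mg/kg doxorubicin equivalents. Behaviour and welfare checked daily, body weight every two days, observation over four weeks.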

Mus musculus [3] = assay: Toxicity in Balb/c nude mouse assessed as change in body weight at 24 mg/kg, iv of doxorubicin equivalents administered once a week on days 7, 14 and 21; assay type: organism-based; parameters: dose 24 mg/kg, route intravenous; conditions: in vivo; summary of the method: as §2
Mus musculus [4] = assay: Toxicity in Balb/c nude mouse assessed as mortality at 24 mg/kg, iv of doxorubicin equivalents administered once a week on days 7, 14 and 21 measured 13 days post-last dose; assay type: organism-based; parameters: dose 24 mg/kg, route intravenous; conditions: in vivo, 312 h; summary of the method: as §2
Mus musculus [5] = assay: Toxicity in Balb/c nude mouse assessed as anemia at 24 mg/kg, iv of doxorubicin equivalents administered once a week on days 7, 14 and 21 measured 13 days post-last dose; assay type: organism-based; parameters: dose 24 mg/kg, route intravenous; conditions: in vivo, 312 h; summary of the method: as §2
Mus musculus [6] = assay: Toxicity in Balb/c nude mouse assessed as adverse effects at 24 mg/kg, iv of doxorubicin equivalents administered once a week on days 7, 14 and 21; assay type: organism-based; parameters: dose 24 mg/kg, route intravenous; conditions: in vivo; summary of the method: as §2
Mus musculus [7] = assay: Toxicity in Balb/c nude mouse assessed as adverse effects at 16 mg/kg, iv of doxorubicin equivalents administered once a week on days 7, 14 and 21; assay type: organism-based; parameters: dose 16 mg/kg, route intravenous; conditions: in vivo; summary of the method: as §2
Mus musculus [8] = assay: Toxicity in Balb/c nude mouse assessed as adverse effects at 8 mg/kg, iv of doxorubicin equivalents administered once a week on days 0, 7 and 14 measured after 1 week; assay type: organism-based; parameters: dose 8 mg/kg, route intravenous; conditions: in vivo, 168 h; summary of the method: as §2
Mus musculus [9] = assay: Toxicity in Balb/c nude mouse assessed as weight loss at 8 mg/kg, iv of doxorubicin equivalents administered once a week on days 0, 7 and 14 measured after 1 week; assay type: organism-based; parameters: dose 8 mg/kg, route intravenous; conditions: in vivo, 168 h; summary of the method: as §2
Hydroxyapatite [10] = assay: Binding affinity to bone mineral hydroxyapatite at pH 6 at 300 uM after 1 hr by photometric analysis
Summary of the method: (§3)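 Compound diluted to 300 μM (checked by absorbance at 495 nm, ε 10650 M⁻¹ cm⁻¹) in 4 mM sodium phosphate, 150 mM NaCl at pH 6.0 or 7.4. Hydroxyapatite (30 equiv) added, stirred at 37 °C. Parallel solution without HA as control. Centrifuged at 0–6 h and 20 h; supernatant A495 read. Mean of three measurements. % bound = (conc without HA − conc with HA)/conc without HA × 100.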

Hydroxyapatite [11] = assay: Binding affinity to bone mineral hydroxyapatite at pH 7.4 at 300 uM after 5 hrs by photometric analysis; summary of the method: as §3
Hydroxyapatite [12] = assay: Binding affinity to bone mineral hydroxyapatite at pH 7.4 at 300 uM after 1 hr by photometric analysis; summary of the method: as §3
Plasma [13] = assay: Stability in human plasma assessed as anthracycline derivative formation over 6 hrs by HPLC analysis; assay type: ADME, cell-free
Summary of the method: (§4)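 Prodrug stock (3 mM in 10 mM sodium phosphate, 0.15 M NaCl, pH 7.4) added to EDTA-anticoagulated plasma from healthy volunteers, final 600 μM. Incubated at 37 °C for 0, 0.5, 1, 3 and 6 h. Samples centrifuged; supernatant analysed by C18 RP-HPLC with detection at 495 nm.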

Plasma [14] = assay: Stability in human plasma assessed as doxorubicin formation over 6 hrs by HPLC analysis; assay type: ADME, cell-free; summary of the method: as §4
[15] = Prodrug conversion assessed as doxorubicin formation at pH 5.5 at 600 uM by HPLC analysis; assay type: physicochemical; conditions: pH 5.5, 600 µM; TDE = time-dependent effect
Summary of the method: (§5)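 Prodrug at a final 2.4 mM in 4 mM sodium phosphate, 150 mM NaCl (pH 7.4), brought to pH 5.5 with 50 mM sodium acetate (pH 4.5). Held at room temperature; samples diluted to 600 μM and analysed by isocratic C18 HPLC (30% CH₃CN/10 mM phosphate pH 7.8) at 5–300 min.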

[16] = Half life of the compound at pH 5.5 at 600 uM by HPLC analysis; assay type: physicochemical; summary of the method: as §5
Hydroxyapatite [17] = assay: Binding affinity to bone mineral hydroxyapatite at pH 7.4 at 300 uM by photometric analysis
Summary of the method: (§6)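 Test compound at 300 μM in 4 mM sodium phosphate with 150 mM NaCl, at pH 6.0 or pH 7.4, concentration checked by absorbance at 495 nm. Hydroxyapatite powder (30 equiv) added, stirred, incubated at 37 °C, with a matching sample without hydroxyapatite as control. Centrifuged at 0–6 h and 20 h. Supernatant A495 read (ε 10650 M⁻¹ cm⁻¹). % bound = (no-HA − HA conc)/no-HA conc × 100. Mean of three measurements.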

Hydroxyapatite [18] = assay: Binding affinity to bone mineral hydroxyapatite at pH 6 at 300 uM by photometric analysis; summary of the method: as §6
Mus musculus [19] = assay: Toxicity in Balb/c nude mouse assessed as mortality at 24 mg/kg, iv of doxorubicin equivalents measured on day 7; assay type: organism-based; parameters: dose 24 mg/kg, route intravenous; conditions: in vivo; summary of the method: as §2
Mus musculus [20] = assay: Toxicity in Balb/c nude mouse assessed as mortality at 16 mg/kg, iv of doxorubicin equivalents measured on day 7; assay type: organism-based; parameters: dose 16 mg/kg, route intravenous; conditions: in vivo; summary of the method: as §2
Hydroxyapatite [21] = assay: Binding affinity to bone mineral hydroxyapatite at pH 6 at 300 uM up to 24 hrs by photometric analysis; summary of the method: as §3
Hydroxyapatite [22] = assay: Binding affinity to bone mineral hydroxyapatite at pH 7.4 at 300 uM after 24 hrs by photometric analysis
[23] = Prodrug conversion assessed as doxorubicin formation after 40 mins by HPLC analysis at pH 6 in presence of cathepsin B; assay type: physicochemical; conditions: pH 6, 40 min
Summary of the method: (§7)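 Prodrug stock (1.5 mM) mixed with human liver cathepsin B (0.4 mg/mL, 23.8 U/mg) in 50 mM sodium acetate, 100 mM NaCl, 4 mM EDTA, 8 mM L-cysteine at pH 5.0 or 6.0. Incubated at 37 °C. Aliquots taken at 5–120 min and analysed by gradient C18 RP-HPLC. Control at pH 5.0 omitted the enzyme.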

[24] = […] by HPLC analysis at pH 5 in absence of cathepsin B; assay type: physicochemical; conditions: buffer
[25] = Prodrug conversion assessed as doxorubicin formation after 120 mins by HPLC analysis at pH 5 in presence of cathepsin B; assay type: physicochemical; conditions: pH 5, 2 h; summary of the method: as §7
[26] = Prodrug conversion assessed as doxorubicin formation by HPLC analysis at pH 5 in presence of cathepsin B; assay type: physicochemical; summary of the method: as §7
[27] = Half life of the compound by HPLC analysis at pH 5 in presence of cathepsin B; assay type: physicochemical; summary of the method: as §7

SMILES | Activity [1] | Activity (Bos taurus) | MTD at 504 h [2] [mg/kg] | Activity (Mus musculus [8]) | Activity (Mus musculus [9]) | Activity (Hydroxyapatite [10]) [%] | Activity (Hydroxyapatite [11]) [%] | Activity (Hydroxyapatite [12]) [%] | Drug metabolism [26] | also measured
COc1cccc2c1C(=O)c1c(O)c3c(c(O)c1C2=O)C[C@@](O)(/C(CO)=N/NC(=O)CCCCCN1C(=O)CC(SCCCSCC(P(=O)(O)O)P(=O)(O)O)C1=O)C[C@@H]3O[C@H]1C[C@H](N)[C@H](O)[C@H](C)O1.Cl.N.N.N.N (some centres not stated) | 80% | 50% | 24 | Non-toxic | Non-toxic | 65 | 80 | 50 | – | Activity (Mus musculus [3]): Non-toxic; Activity (Mus musculus [4]): Toxic; Activity (Mus musculus [5]): Toxic; Activity (Mus musculus [6]): Non-toxic; Activity (Mus musculus [7]): Non-toxic; Drug metabolism (Plasma [13]): Active; Drug metabolism (Plasma [14]): Active; Drug metabolism [15]: tde; half-life at 600 µM [16]: 2.5 h
COc1cccc2c1C(=O)c1c(O)c3c(c(O)c1C2=O)C[C@@](O)(C(=O)CO)C[C@@H]3O[C@H]1C[C@H](N)[C@H](O)[C@H](C)O1 [DOXORUBICIN] | Not Active | inactive | 8 | – | – | – | – | – | – | Activity (Hydroxyapatite [17]): inactive; Activity (Hydroxyapatite [18]): inactive
COc1cccc2c1C(=O)c1c(O)c3c(c(O)c1C2=O)C[C@@](O)(C(=O)CO)C[C@@H]3O[C@H]1C[C@H](NC(=O)OCc2ccc(NC(=O)[C@H](C)NC(=O)[C@@H](NC(=O)CCCCCN3C(=O)CC(SCCCSCC(P(=O)(O)O)P(=O)(O)O)C3=O)C(C)C)cc2)[C@H](O)[C@H](C)O1.N.N.N.N (some centres not stated) | 80% | 50% | 8 | Non-toxic | Non-toxic | 65 | 90 | 50 | Active | Activity (Mus musculus [19]): Toxic; Activity (Mus musculus [20]): Toxic; Activity (Hydroxyapatite [21]): 90%; Activity (Hydroxyapatite [22]): 100%; Stability (Plasma [13]): Stable; Stability (Plasma [14]): Stable; Drug metabolism [23]: Active; Stability [24]: Stable; Drug metabolism [25]: Active; half-life [27]: 0.75 h
COc1cccc2c1C(=O)c1c(O)c3c(c(O)c1C2=O)C[C@@](O)(C(=O)CO)C[C@@H]3O[C@H]1C[C@H](NC(=O)OCc2ccc(NC(=O)[C@H](CCCCN)NC(=O)[C@H](Cc3ccccc3)NC(=O)CCCCCN3C(=O)CC(SCCCSCC(P(=O)([O-])[O-])P(=O)([O-])[O-])C3=O)cc2)[C@H](O)[C@H](C)O1.O=C(O)C(F)(F)F.[Na+].[Na+].[Na+].[Na+] (some centres not stated) | – | – | – | – | – | – | – | – | Active | –
